Test results taken from ChEMBL document CHEMBL1158489, “Synthesis and evaluation of 4-acyl-2-thiazolylhydrazone derivatives for anti-Toxoplasma efficacy in vitro” (J Med Chem, 2009).
Activity calls are given as the source filed them. The rule behind the calls is not given here.

Experiments:
Toxoplasma gondii [1] = assay: Antiparasitic activity against Toxoplasma gondii 2F tachyzoites infected in HFF assessed as inhibition of tachyzoite host cell invasion at 25 uM treated 20 mins prior to infection measured after 1 hr using DAPI staining by immunofluorescence microscopy relative to control; format: functional; set-up: scale not given: the % may be the effect or the level left
In short: (§1)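 Tachyzoites (strain 2F) preincubated with compound or DMSO (final 25 μM) at room temperature 20 min, then added to HFF monolayers; 1 h at 37 °C, 5% CO2, rinsed and fixed. Red/green sequential staining: attached/extracellular parasites labelled Rb anti-p30 with Alexa Fluor 594 (red), penetrated/intracellular green, host nuclei blue. Penetrated and attached counts compared with DMSO control.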

[2] = Therapeutic index, ratio of TD50 for human HFF to IC50 for Toxoplasma gondii 2F tachyzoites; details: HFF cells and Toxoplasma gondii 2F tachyzoites, read-out: TI
[3] = Cytotoxicity against human HFF by spectrophotometry; format: cell-based; details: HFF cells, read-out: TD50 (the source's name)
Toxoplasma gondii [4] = assay: Antiparasitic activity against Toxoplasma gondii 2F tachyzoites infected in HFF assessed as parasite growth inhibition-related decrease in beta-galactosidase activity treated prior to infection measured after 5 days by spectrophotometry; format: functional, organism-based; details: 120 h
Toxoplasma gondii [5] = assay: Antiparasitic activity against Toxoplasma gondii 2F tachyzoites infected in HFF assessed as inhibition of intracellular parasite replication at 25 uM treated 2 hrs postinfection measured after 26 hrs using DAPI staining by fluorescence microscopy relative to control; format: functional, organism-based
In short: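 HFF monolayers inoculated with tachyzoites, 2 h incubation, then compound (final 25 μM) or DMSO control added to medium. Replication ran 26 h; monolayers fixed, permeabilized, immunolabelled with Rb anti-p30 (SAG1) and goat anti-rabbit Alexa Fluor 594 (red), imaged by fluorescence.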

Toxoplasma gondii [6] = assay: Antiparasitic activity against Toxoplasma gondii 2F tachyzoites infected in HFF assessed as decrease in parasite penetration and attachment to host cell at 25 uM treated 20 mins prior to infection measured after 1 hr using DAPI staining by immunofluorescence microscopy relative to control; format: functional; set-up: scale not given: the % may be the effect or the level left; in short: as §1

Compound | Activity (Toxoplasma gondii [1]) | selectivity ratio [2] | CC50 [3] | IC50 (Toxoplasma gondii [4]) | IC90 (Toxoplasma gondii [4]) | Activity (Toxoplasma gondii [5]) | Activity (Toxoplasma gondii [6])
CCOC(=O)c1csc(NN=C2CCCCC2)n1 | 45% | 4 | ≥ 320 µM | 160 µM | 638 µM |  | 
O=C(O)c1csc(NN=C2CCCCC2)n1 | 45% |  | ≥ 320 µM | ≥ 320 µM |  |  | 
CC1CCC/C1=N/Nc1nc(C(=O)O)cs1 (centres undefined) |  |  | ≥ 320 µM | ≥ 320 µM |  |  | 
CCOC(=O)c1csc(NN=C2CCCC2)n1 |  | 6 | ≥ 320 µM | 92 µM | 239 µM |  | 
CC1CC/C(=N/Nc2nc(C(=O)O)cs2)C1 (centres undefined) | 47% | 2 | 82 µM | 38 µM | 70 µM |  | 
CCOC(=O)c1csc(N/N=C(\C)c2cc3ccccc3oc2=O)n1 |  | 27 | ≥ 320 µM | 21 µM | 55 µM |  | 
CC1CCCC/C1=N/Nc1nc(C(=O)O)cs1 (centres undefined) |  | 4 | ≥ 320 µM | 128 µM | 310 µM |  | 
CCOC(=O)c1csc(N/N=C(\C)c2ccccn2)n1 | 147% | 2 | 6 µM | 3 µM | 7 µM | Active | 
O=C(O)c1csc(NN=C2CCCCCC2)n1 |  | 3 | ≥ 320 µM | 179 µM | 3870 µM |  | 
CCOC(=O)c1csc(N/N=C2/CCCC(C)C2)n1 (centres undefined) | 48% | 6 | 84 µM | 15 µM | 46 µM |  | 
CC1CCC(=NNc2nc(C(=O)O)cs2)CC1 (centres undefined) |  |  | ≥ 320 µM | ≥ 320 µM |  |  | 
CCOC(=O)c1csc(N/N=C/c2cccnc2)n1 |  | 4 | ≥ 320 µM | 162 µM | 398 µM |  | 
CCOC(=O)c1csc(NN=C2CCC(C)CC2)n1 (centres undefined) |  | 9 | ≥ 320 µM | 60 µM | 151 µM |  | 
CCOC(=O)c1csc(N/N=C/c2c[nH]c3ccccc23)n1 |  | 2 | ≥ 320 µM | 280 µM | 2240 µM |  | 
CCOC(=O)c1csc(N/N=C(\C)c2cccnc2)n1 |  | 17 | ≥ 320 µM | 34 µM | 86 µM |  | 
CCOC(=O)c1csc(N/N=C/c2cccs2)n1 |  |  | ≥ 320 µM | ≥ 320 µM |  |  | 

Compound | Activity (Toxoplasma gondii [1]) | selectivity ratio [2] | CC50 [3] | IC50 (Toxoplasma gondii [4]) | IC90 (Toxoplasma gondii [4]) | Activity (Toxoplasma gondii [5]) | Activity (Toxoplasma gondii [6])
CCOC(=O)c1csc(N/N=C/c2ccc3c(c2)OCO3)n1 |  | 1 | ≥ 320 µM | 479 µM | 2590 µM |  | 
CCOC(=O)c1csc(N/N=C(\C)c2ccco2)n1 |  | 5 | 241 µM | 49 µM | 161 µM |  | 
CCOC(=O)c1csc(N/N=C2/CCC(C)C2)n1 (centres undefined) | 48% | 10 | ≥ 320 µM | 59 µM | 190 µM |  | 
CCOC(=O)c1csc(N/N=C2/CCCC2C)n1 (centres undefined) |  | 4 | ≥ 320 µM | 130 µM | 248 µM |  | 
COc1cc(Cc2cnc(N)nc2N)cc(OC)c1OC [TRIMETHOPRIM] |  | 41 | ≥ 320 µM | 14 µM |  |  | 
CCOC(=O)c1csc(N/N=C(\C)c2cccs2)n1 |  | 15 | ≥ 320 µM | 37 µM | 136 µM |  | 
CCOC(=O)c1csc(N/N=C(\C)c2ccc3ccccc3c2)n1 | 45% | 3 | 127 µM | 43 µM | 88 µM |  | 
CCOC(=O)c1csc(N/N=C/c2ccco2)n1 |  |  | ≥ 320 µM | ≥ 320 µM |  |  | 
CCOC(=O)c1csc(NN=C2CCCCCC2)n1 |  | 7 | ≥ 320 µM | 77 µM | 226 µM |  | 
CCOC(=O)c1csc(N/N=C/c2cccc3ccccc23)n1 | 35% | 11 | ≥ 320 µM | 52 µM | 182 µM |  | 47%
CCOC(=O)c1csc(N/N=C/c2ccncc2)n1 | 49% |  | ≥ 320 µM | ≥ 320 µM |  |  | 
O=C(O)c1csc(NN=C2CCCC2)n1 |  |  | ≥ 320 µM | ≥ 320 µM |  |  | 47%
CCOC(=O)c1csc(N/N=C2/CCCCC2C)n1 (centres undefined) |  | 3 | ≥ 320 µM | 185 µM | 508 µM |  | 
CCOC(=O)c1csc(N/N=C(\C)c2ccncc2)n1 |  | 9 | ≥ 320 µM | 64 µM | 188 µM |  | 
CC1CCC/C(=N/Nc2nc(C(=O)O)cs2)C1 (centres undefined) |  |  | ≥ 320 µM | ≥ 320 µM |  |  | 
